We go through two compounds from ChEMBL document CHEMBL4308921, “Structure-Activity Relationships of Central Nervous System Penetration by Fatty Acid Amide Hydrolase (FAAH)-Targeted Thyromimetic Prodrugs” (ACS Med Chem Lett, 2019).

Structures are written as SMILES. The source made the active and inactive calls. The rule behind the calls is not given here.

For data set [1], the target named is T1, Thyroid hormone receptor alpha (Homo sapiens) (UniProt P10827).
T1 sequence (whole entry): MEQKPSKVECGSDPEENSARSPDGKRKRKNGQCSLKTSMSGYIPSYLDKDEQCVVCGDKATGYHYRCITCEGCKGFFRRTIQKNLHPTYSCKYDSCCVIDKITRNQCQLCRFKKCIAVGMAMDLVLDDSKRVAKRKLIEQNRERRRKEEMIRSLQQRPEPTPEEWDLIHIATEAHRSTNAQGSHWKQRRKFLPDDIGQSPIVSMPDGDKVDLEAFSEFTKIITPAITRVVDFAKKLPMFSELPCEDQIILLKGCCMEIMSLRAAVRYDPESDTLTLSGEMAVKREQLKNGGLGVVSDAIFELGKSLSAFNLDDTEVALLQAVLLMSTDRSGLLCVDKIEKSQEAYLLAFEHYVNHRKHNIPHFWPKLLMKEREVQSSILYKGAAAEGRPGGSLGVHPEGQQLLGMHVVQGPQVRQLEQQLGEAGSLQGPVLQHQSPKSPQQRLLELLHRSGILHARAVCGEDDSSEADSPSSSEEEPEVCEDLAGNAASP
Kind of data set: Agonist activity at human TRalpha treated at 1 hr post FAAH inhibitor PF-3845 treatment and measured after 24 hrs by cell based luciferase reporter gene assay. In outline:
(§1)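 A plate-based luciferase reporter assay measured TRα or TRβ activation as dose-response curves, run in the presence of the FAAH inhibitor PF-3845. Data are mean ± SEM, n = 3.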
For orientation: Reporter assays use an easily measured gene product as a stand-in for the process of interest.

Data set [2] can be described thus: AUC (0 to 24 hrs) in C57BL/6 mouse brain assessed as sobetirome level at 9.15 umol/kg, po via gavage by LC-MS/MS analysis. Format: ADME, organism-based. Also noted: dose 9.15 umol/kg, time < 24 hr, route oral. Particulars: in vivo.
A short description of data set [3]: Terminal half life in C57BL/6 mouse at 9.15 umol/kg, iv by LC-MS/MS analysis. Format: ADME, organism-based. As to conditions: in vivo, read-out: beta t1/2 (converted).
Data set [4] in a line: Brain to serum permeability coefficient, Kp of the compound in C57BL/6 mouse assessed as sobetirome level at 9.15 umol/kg, iv measured up to 24 hrs by LC-MS/MS analysis. Format: ADME, organism-based.
Data set [5] has as its target T2, Fatty-acid amide hydrolase 1 (Homo sapiens, UniProt O00519).
T2 sequence (O00519 whole entry): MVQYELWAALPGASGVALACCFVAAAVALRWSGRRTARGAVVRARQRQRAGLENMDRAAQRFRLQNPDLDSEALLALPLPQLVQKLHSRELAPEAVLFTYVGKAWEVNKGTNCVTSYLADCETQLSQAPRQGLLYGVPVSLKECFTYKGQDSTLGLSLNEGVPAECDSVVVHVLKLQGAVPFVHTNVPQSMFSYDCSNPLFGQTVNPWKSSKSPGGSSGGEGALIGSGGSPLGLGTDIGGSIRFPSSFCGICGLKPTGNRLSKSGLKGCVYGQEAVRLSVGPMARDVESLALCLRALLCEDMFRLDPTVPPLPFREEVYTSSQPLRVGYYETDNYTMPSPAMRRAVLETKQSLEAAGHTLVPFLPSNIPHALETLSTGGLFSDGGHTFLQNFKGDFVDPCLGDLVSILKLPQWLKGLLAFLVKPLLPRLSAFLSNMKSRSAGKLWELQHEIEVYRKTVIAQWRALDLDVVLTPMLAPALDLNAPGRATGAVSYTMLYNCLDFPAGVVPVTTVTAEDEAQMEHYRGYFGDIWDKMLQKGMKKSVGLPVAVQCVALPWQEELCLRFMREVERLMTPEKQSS
Description: Prodrug activation in COS7 cells overexpressing human FAAH assessed as FAAH-mediated sobetirome formation by measuring compound hydrolysis rate at 100 uM by LC-MS/MS analysis. Type of data set: cell-based. In outline: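 Hydrolysis kinetics were measured in homogenate of COS-7 cells overexpressing human FAAH, with prodrug substrate at 100 µM. Rate is given as nmol mg-1 min-1, mean ± SEM, n = 3.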

Data set [6] in a line: Brain to serum permeability coefficient, Kp of the compound in C57BL/6 mouse assessed as sobetirome level at 9.15 umol/kg, po via gavage measured up to 24 hrs by LC-MS/MS analysis. Format: ADME, organism-based.
Data set [7] is described as follows: Tmax in C57BL/6 mouse serum assessed as sobetirome level at 9.15 umol/kg, iv by LC-MS/MS analysis. Format: ADME, organism-based. As to conditions: in vivo.
Data set [8] is described as follows: Brain to serum permeability coefficient, Kp of the compound in C57BL/6 mouse assessed as sobetirome level at 3.05 umol/kg, ip after 1 hr by LC-MS/MS analysis. Format: ADME, organism-based.
Data set [9] can be described thus: Oral bioavailability in C57BL/6 mouse at 9.15 umol/kg administered via gavage by LC-MS/MS analysis. Type of data set: ADME, organism-based. Particulars: in vivo.
A short description of data set [10]: Prodrug activation in C57BL/6 mouse brain assessed as FAAH-mediated sobetirome formation at 3.05 umol/kg, ip after 1 hr by LC-MS/MS analysis. As to conditions: in vivo. Type of data set: organism-based.
Data set [11] in a line: Tmax in C57BL/6 mouse brain assessed as sobetirome level at 9.15 umol/kg, iv by LC-MS/MS analysis. As to conditions: in vivo. Type of data set: ADME, organism-based.
Data set [12] addresses T3, Thyroid hormone receptor beta (Homo sapiens) (UniProt P10828).
T3 sequence (whole entry): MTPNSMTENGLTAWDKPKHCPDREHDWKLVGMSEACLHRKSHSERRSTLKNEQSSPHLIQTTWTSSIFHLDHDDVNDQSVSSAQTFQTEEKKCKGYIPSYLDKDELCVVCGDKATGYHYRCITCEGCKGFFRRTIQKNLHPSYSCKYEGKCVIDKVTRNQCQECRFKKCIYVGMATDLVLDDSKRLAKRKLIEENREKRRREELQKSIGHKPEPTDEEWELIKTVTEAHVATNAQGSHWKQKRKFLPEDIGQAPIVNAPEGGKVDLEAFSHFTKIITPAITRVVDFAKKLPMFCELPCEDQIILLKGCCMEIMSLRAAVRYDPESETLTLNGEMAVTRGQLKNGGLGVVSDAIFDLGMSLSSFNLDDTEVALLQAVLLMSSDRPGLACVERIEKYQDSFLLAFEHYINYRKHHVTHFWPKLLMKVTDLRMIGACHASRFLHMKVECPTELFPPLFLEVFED
Description: Agonist activity at human TRbeta treated at 1 hr post FAAH inhibitor PF-3845 treatment and measured after 24 hrs by cell based luciferase reporter gene assay. In outline: as §1

Data set [13] is described as follows: Prodrug activation in C57BL/6 mouse serum assessed as FAAH-mediated sobetirome formation at 3.05 umol/kg, ip after 1 hr by LC-MS/MS analysis. Particulars: in vivo. Format: organism-based.
Data set [14] in a line: Clearance in C57BL/6 mouse at 9.15 umol/kg, iv by LC-MS/MS analysis. Format: ADME, organism-based. As to conditions: in vivo.
A short description of data set [15]: AUC (0 to 24 hrs) in C57BL/6 mouse brain assessed as sobetirome level at 9.15 umol/kg, iv by LC-MS/MS analysis. Type of data set: ADME, organism-based. More on the design: dose 9.15 umol/kg, time < 24 hr, route intravenous. As to conditions: in vivo.
The nature of data set [16]: Drug uptake in C57BL/6 mouse brain at 3.05 umol/kg, ip after 1 hr by LC-MS/MS analysis. Type of data set: ADME, organism-based. Particulars: read-out: Drug uptake.
Data set [17] can be described thus: Brain to serum permeability coefficient, Kp of the compound in C57BL/6 mouse at 3.05 umol/kg, ip after 1 hr by LC-MS/MS analysis. Type of data set: ADME, organism-based.
A short description of data set [18]: Drug uptake in C57BL/6 mouse serum at 3.05 umol/kg, ip after 1 hr by LC-MS/MS analysis. Format: ADME, organism-based. Particulars: read-out: Drug uptake.

For `CNC(=O)COc1cc(C)c(Cc2ccc(O)c(C(C)C)c2)c(C)c1`, the result in data set [1] and in [12] was Active. Moreover, the AUC in data set [2] was found to be 378 ng·h/g; in data set [15], 694 ng·h/g. Further, the half-life in data set [3] is 8.8 h. In addition, the Kp (usually the ratio of the level in a tissue or fluid to that in plasma or blood) is listed as 0.82 in [4], 0.44 in [6] and 3.17 in [8]. Besides, the Drug metabolism in [5] was 3.2 nmol/mg/min. The Tmax in [7] and in data set [11] was 0.5 h in each case. In data set [9], the bioavailability (commonly the share of a dose that reaches the circulation, judged against a reference dose that is usually intravenous) came out at 19.5%. Also, the values for the Drug uptake in data set [10] and in data set [13] were 53.1 ng/g and 17.2 ng/g, respectively. Further, the clearance (as a rule, the rate of elimination divided by the concentration) in [14] came to 5.5 L/h/kg.
For `Cc1cc(OCC(=O)O)cc(C)c1Cc1ccc(O)c(C(C)C)c1` [SOBETIROME], the concentration at 1 h stood at 3.6 ng/g in [16] and 319 ng/g in data set [18]. The Kp at 1 h in data set [17] was found to be 0.03.
